According to ChEMBL document CHEMBL3351583, “Two-pronged attack: dual inhibition of Plasmodium falciparum M1 and M17 metalloaminopeptidases by a novel series of hydroxamic acid-based inhibitors” (J Med Chem, 2014):

Assays:
Leucine aminopeptidase = target: T1, Leucine aminopeptidase (Plasmodium falciparum 3D7, UniProt Q8IL11); assay: Inhibition of Plasmodium falciparum M17 incubated for 10 mins before H-Leu-NHMec substrate addition by fluorescence assay
T1 sequence (Q8IL11 whole entry): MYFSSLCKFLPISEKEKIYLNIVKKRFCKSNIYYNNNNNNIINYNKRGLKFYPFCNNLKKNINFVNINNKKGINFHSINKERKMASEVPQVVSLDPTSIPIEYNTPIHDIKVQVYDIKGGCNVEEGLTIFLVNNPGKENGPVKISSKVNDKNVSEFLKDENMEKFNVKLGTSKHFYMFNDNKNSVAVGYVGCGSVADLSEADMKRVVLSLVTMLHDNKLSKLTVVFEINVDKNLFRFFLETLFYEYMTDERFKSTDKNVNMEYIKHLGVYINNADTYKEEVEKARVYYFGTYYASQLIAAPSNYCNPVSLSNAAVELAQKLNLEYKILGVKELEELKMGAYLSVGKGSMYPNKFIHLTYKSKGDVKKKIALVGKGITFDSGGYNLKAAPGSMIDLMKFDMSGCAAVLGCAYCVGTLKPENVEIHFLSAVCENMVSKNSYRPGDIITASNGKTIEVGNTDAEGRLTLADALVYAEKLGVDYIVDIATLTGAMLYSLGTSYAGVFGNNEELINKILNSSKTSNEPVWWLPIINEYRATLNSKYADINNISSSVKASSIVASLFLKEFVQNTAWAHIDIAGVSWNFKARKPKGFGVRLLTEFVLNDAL
How it was run: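 Recombinant PfA-M17 purified from E. coli by Ni-NTA and gel filtration; 10 min inhibitor preincubation (0-500 μM) in 50 mM Tris pH 8.0, 2 mM CoCl₂, 37 °C, before H-Leu-NHMec at sub-Km level. Fluorescence (355/460 nm) followed to final steady-state velocity; Ki obtained by Dixon plot.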

Aminopeptidase N = target: T2, Aminopeptidase N (Plasmodium falciparum FcB1/Columbia, UniProt O96935); assay: Inhibition of Plasmodium falciparum M1 incubated for 10 mins before H-Leu-NHMec substrate addition by fluorescence assay
T2 sequence (O96935 whole entry): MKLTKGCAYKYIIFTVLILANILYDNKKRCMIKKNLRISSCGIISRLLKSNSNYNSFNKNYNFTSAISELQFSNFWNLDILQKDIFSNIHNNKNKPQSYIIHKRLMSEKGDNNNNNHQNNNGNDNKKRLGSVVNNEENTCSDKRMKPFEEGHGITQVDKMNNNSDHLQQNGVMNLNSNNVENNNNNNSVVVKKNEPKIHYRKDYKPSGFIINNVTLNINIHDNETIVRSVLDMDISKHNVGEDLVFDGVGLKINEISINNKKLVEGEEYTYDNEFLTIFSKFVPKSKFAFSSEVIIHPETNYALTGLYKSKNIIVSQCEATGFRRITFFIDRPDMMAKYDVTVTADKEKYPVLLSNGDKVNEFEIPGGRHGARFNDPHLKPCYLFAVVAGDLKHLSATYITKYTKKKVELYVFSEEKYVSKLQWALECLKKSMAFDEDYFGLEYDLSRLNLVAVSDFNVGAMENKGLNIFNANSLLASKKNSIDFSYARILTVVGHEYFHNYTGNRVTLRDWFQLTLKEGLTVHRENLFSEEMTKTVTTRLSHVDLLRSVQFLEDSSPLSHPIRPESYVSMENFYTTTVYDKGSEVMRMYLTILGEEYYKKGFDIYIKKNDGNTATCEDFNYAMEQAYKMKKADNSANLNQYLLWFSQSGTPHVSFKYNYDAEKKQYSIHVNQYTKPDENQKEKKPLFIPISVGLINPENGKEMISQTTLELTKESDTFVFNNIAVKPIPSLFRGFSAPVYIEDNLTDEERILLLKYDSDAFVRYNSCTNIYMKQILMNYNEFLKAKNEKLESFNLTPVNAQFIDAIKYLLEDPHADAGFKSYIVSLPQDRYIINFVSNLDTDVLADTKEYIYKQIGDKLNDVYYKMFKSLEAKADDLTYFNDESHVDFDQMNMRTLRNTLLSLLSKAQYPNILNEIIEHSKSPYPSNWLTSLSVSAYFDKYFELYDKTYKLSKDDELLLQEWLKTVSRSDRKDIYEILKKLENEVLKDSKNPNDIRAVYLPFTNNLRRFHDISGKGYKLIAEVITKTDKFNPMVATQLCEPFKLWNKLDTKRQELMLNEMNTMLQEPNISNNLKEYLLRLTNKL
How it was run: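 Recombinant PfA-M1 (E. coli, Ni-NTA then size exclusion) preincubated with inhibitor (0-500 μM) 10 min in 100 mM Tris pH 8.0 at 37 °C, then H-Leu-NHMec added below Km. NHMec release read at ex 355/em 460 nm to steady-state velocity; Ki from Dixon plots of 1/V against inhibitor concentration.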

HEK293 = assay: Cytotoxicity against HEK293 cells assessed as growth inhibition up to 40 uM after 72 hrs by resazurin based assay; format: cell-based; settings: human, hek293, 72 h
How it was run: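 HEK293 in DMEM plus 10% FCS, seeded 2000 cells/well, adhered overnight, then dosed to top final 40 μM, 0.4% DMSO, 72 h at 37 °C, 5% CO₂. Medium replaced with 44 μM resazurin in serum-free DMEM, 4-6 h more, fluorescence 530/595 nm; % growth against 40 μM puromycin and 0.4% DMSO controls; IC50 by variable-slope nonlinear regression.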

Plasmodium falciparum = assay: Antimalarial activity against Plasmodium falciparum 3D7 assessed as parasite growth inhibition after 72 hrs by DAPI staining based confocal microscopy; format: functional, organism-based; settings: 3D7, 72 h
How it was run: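 Sorbitol-synchronised 3D7 rings (2% parasitaemia, 0.3% haematocrit) in RPMI/Hepes/hypoxanthine/AlbuMAX II exposed to three-step log dilutions from 40 μM top, final 0.4% DMSO, 72 h at 37 °C, 5% CO₂. Saponin/Triton X/EDTA buffer with DAPI added, overnight RT, confocal imaging counts parasites; % growth versus 2 μM artemisinin and 0.4% DMSO controls; IC50 by variable-slope nonlinear regression.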

Row | Compound | Ki (Leucine aminopeptidase) [nM] | Ki (Aminopeptidase N) [nM] | Activity (HEK293) | IC50 (Plasmodium falciparum) [nM]
1 | CC(C)(C)OC(=O)NC(C(=O)NO)c1ccc(-n2cccn2)cc1 (stereo unspecified) | 30 | 800 | Non-toxic | 783
2 | CC(C)C(=O)NC(C(=O)NO)c1ccc(-n2cccn2)cc1 (stereo unspecified) | 53 | 12300 | Non-toxic | 532
3 | O=C(NC(C(=O)NO)c1ccc(-n2cccn2)cc1)c1ccc(F)cc1 (stereo unspecified) | 12 | 11200 | Non-toxic | 703
4 | CCC(=O)NC(C(=O)NO)c1ccc(-n2cccn2)cc1 (stereo unspecified) | 16 | 41300 | Non-toxic | 455
5 | Nc1cccc(C(=O)NC(C(=O)NO)c2ccc(-n3cccn3)cc2)c1 (stereo unspecified) | 14 | 5500 | Non-toxic | 233
6 | CC(C)(C)NC(=O)NC(C(=O)NO)c1ccc(-n2cccn2)cc1 (stereo unspecified) | 38 | 15300 | Non-toxic | 597
7 | CC(C)(C)OC(=O)NC(C(=O)O)c1ccc(-n2cccn2)cc1 (stereo unspecified) | 464000 | > 500000 | Non-toxic | –
8 | Cl.NC(C(=O)O)c1ccc(-n2cccn2)cc1 (stereo unspecified) | > 500000 | > 500000 | Non-toxic | –
9 | O=C(NC(C(=O)NO)c1ccc(-n2cccn2)cc1)c1ccccc1 (stereo unspecified) | 154 | 23000 | Non-toxic | –

More lines, in order of falling Ki (Leucine aminopeptidase), values ahead:

Row | Ki (Leucine aminopeptidase) [nM] | Ki (Aminopeptidase N) [nM] | Compound | Activity (HEK293) | IC50 (Plasmodium falciparum) [nM]
10 | 86000 | 74500 | Cl.NC(C(=O)NO)c1ccc(-n2cccn2)cc1 (stereo unspecified) | Non-toxic | –
11 | 35 | 4000 | O=C(NC(C(=O)NO)c1ccc(-n2cccn2)cc1)c1cccc(F)c1 (stereo unspecified) | Non-toxic | 429
12 | 28 | 700 | CC(C)(C)C(=O)NC(C(=O)NO)c1ccc(-n2cccn2)cc1 (stereo unspecified) | Non-toxic | 227
13 | 19 | 113000 | CC(=O)NC(C(=O)NO)c1ccc(-n2cccn2)cc1 (stereo unspecified) | Non-toxic | 619
14 | 11 | 7400 | Nc1ccc(C(=O)NC(C(=O)NO)c2ccc(-n3cccn3)cc2)cc1 (stereo unspecified) | Non-toxic | 228
15 | 8 | 1900 | O=C(NC(C(=O)NO)c1ccc(-n2cccn2)cc1)c1ccccc1F (stereo unspecified) | Non-toxic | 351
